Experimental data pooled from the literature.
Lines come from different studies, so protocols differ.
LRRK2: Leucine-rich repeat serine/threonine-protein kinase 2 (LRRK2, Homo sapiens, UniProt Q5S007)
LRRK2 G2019S: Leucine-rich repeat serine/threonine-protein kinase 2 (LRRK2, Homo sapiens, UniProt Q5S007, G2019S)

SMILES | target | effect on | mode | technique | tested at | endpoint | result
CN1CC(Oc2cnc(C#N)cc2-c2ccn3nc(NC(=O)C4CC4)cc3c2)C1 | LRRK2 | enzyme activity | inhibitor | – | 1 µM | inhibition | -19%
Nc1ncnc2occ(-c3ccc(NC(=O)Nc4cc(C(F)(F)F)ccc4F)cc3)c12 | LRRK2 | cell-free assay | inhibitor | – | 20 µM | remaining signal | 5.2%
O=C(O)[C@@H]1[C@@H](Cn2nnc3ccccc3c2=O)CC[C@H]1C(=O)c1ccc(OCCC2CCOCC2)cc1 | LRRK2 G2019S | cell-free assay | – | competition with immobilised ligand | 1 µM | remaining binding | 100%
c1cnn2ncc(-c3ccnc(N4CCC45COC5)n3)c2c1 | LRRK2 G2019S | binding | – | – | 1 µM | remaining binding | 21%
CC(C)CC(=O)N1CCc2nc(-c3ccc(Br)cc3)nc(N(C)Cc3ccccc3)c2C1 | LRRK2 G2019S | cell-free assay | – | competition with immobilised ligand | 0.1 µM | remaining binding | 100%
CN(C)C1CCN(CC#Cc2nn(C3CCCC3)c3nc(NCc4ccccc4)ncc23)C1 (centres unmarked) | LRRK2 | enzyme activity | inhibitor | FRET | 0.1 µM | inhibition | -1%
N#Cc1ccc(Nc2ccc3[nH]c(=O)[nH]c3c2)c(Cl)c1 | LRRK2 G2019S | cell-free assay | – | competition with immobilised ligand | 1 µM | remaining binding | 93%
Cc1cnn2ncc(-c3ccnc(N(C)C)n3)c2c1 | LRRK2 G2019S | binding | – | – | 1 µM | remaining binding | 100%
Cc1ccc(C(=O)Nc2ccc(CN3CCN(C)CC3)c(C(F)(F)F)c2)cc1C#Cc1cnc2cccnn12 | LRRK2 G2019S | enzyme activity | inhibitor | – | 23.5 nM | remaining activity | 99%
Cc1ccc(NC(=O)c2ccc(C)c(C(F)(F)F)c2)cc1C#Cc1nn(C2CCC(O)CC2)c2ncnc(N)c12 (centres unmarked) | LRRK2 | cell-free assay | – | – | 10 µM | remaining signal | 15%
CC(C)(C)c1nc2c(s1)c1nc(N)ncc1c1ccc(NS(=O)(=O)c3c(F)cccc3F)c(F)c12 | LRRK2 | enzyme activity | inhibitor | radiometric | 1 µM | remaining activity | 93%
C[C@H](NC(=O)c1cnc2n1[C@](C)(Cc1ccc(C#N)cc1)C(=O)N2c1cc(Cl)c(F)c(Cl)c1)C(=O)NC1(c2ccccn2)CC1 | LRRK2 G2019S | cell-free assay | – | competition with immobilised ligand | 1 µM | remaining binding | 100%
COc1cc(-c2cc(-c3ccc(N4CCNCC4)cc3)cnc2N)cc(OC)c1OC | LRRK2 | enzyme activity | inhibitor | – | 0.1 µM | inhibition | 6%
CN(c1nccc(-c2cnn3ncccc23)n1)C1CC1 | LRRK2 G2019S | binding | – | – | 1 µM | remaining binding | 100%
CN(C)C(=O)Cn1cc(-c2nc(C3(c4ccc(-c5cnc(N)nc5)cc4)CC3)no2)cn1 | LRRK2 | cell-free assay | – | competition with immobilised ligand | 1 µM | remaining binding | 100%
O=C(Nc1cnn(-c2csc(C(=O)NC3COC3)c2)c1)Nc1ccccc1Cl | LRRK2 | enzyme activity | inhibitor | – | 5 µM | remaining activity | 88.2%
Cc1ccc(NC(=O)c2ccc(CN3CCN(C)CC3)cc2)cc1Nc1nc(-c2cccnc2)cs1 | LRRK2 | cell-free assay | – | – | 0.5 µM | remaining signal | 107%
N[C@@H]1CCN(c2nccc(-c3cnn4ncccc34)n2)C1 | LRRK2 | binding | – | – | 1 µM | remaining binding | 100%
CCc1ccccc1C(=O)Nc1n[nH]c2c(C)c(F)c(C3C(C#N)=C(C)N(C)C(C)=C3C#N)cc12 | LRRK2 G2019S | cell-free assay | – | competition with immobilised ligand | 1 µM | remaining binding | 100%
N#CCCc1ccc2c(c1)-c1[nH]c3ccc([N+](=O)[O-])cc3c1CC(=O)N2 | LRRK2 | cell-free assay | – | – | 0.5 µM | remaining signal | 73.8%
O=C(O)c1cc(-c2ccc(C3CCNCC3)cc2)c2ccc(-c3ccc(C(F)(F)F)cc3)cc2c1 | LRRK2 | cell-free assay | – | competition with immobilised ligand | 1 µM | remaining binding | 100%
COc1cc(Cl)c(C(=O)N[C@@H](CN[C@H]2CC[C@@H](N)CC2)Cc2ccc(C#N)cc2)cc1-c1ccc(CN[C@H](C)c2ccc(C)cc2)o1 | LRRK2 | enzyme activity | inhibitor | – | 1 µM | remaining activity | 104%
Cc1cc(NC(=O)c2cccc3cc(-c4cccc5[nH]nc(N)c45)ccc23)ccc1F | LRRK2 | enzyme activity | inhibitor | – | 0.1 µM | activity vs control | 98%
Cc1c(C(=O)O)cc(-c2ccc(C3CCNCC3)cc2)c2ccc(-c3ccc(C(F)(F)F)cc3)cc12 | LRRK2 G2019S | binding | – | competition with immobilised ligand | 1 µM | remaining binding | 100%
CN(C)c1ncc(F)c(-c2cnn3ncccc23)n1 | LRRK2 | binding | – | – | 1 µM | remaining binding | 50%
O=C1Nc2ccc(Cl)cc2C1=Cc1cc(Cl)c(O)c(Cl)c1 | LRRK2 | cell-free assay | – | – | 0.5 µM | remaining signal | 11%
